Our source for the Activity and MIC values is ChEMBL document CHEMBL5532693, “Design, synthesis and antimycobacterial activity of imidazo[1,5-a]quinolines and their zinc-complexes” (RSC Med Chem, 2024).

One data set has as its system Calu-3. Nature of the data set: Cytotoxicity against human Calu-3 cells assessed as reduction in cell viability at 100 uM incubated for 48 hrs by CellTiter-Glo Luminescent Cell Viability assay. In kind it is toxicity, cell-based. The following applies: calu-3, 48 h. Summed up: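 Confluent Calu-3 cells in DMEM/F-12 GlutaMAX with 10% FCS and 1% penicillin/streptomycin, 37°C, 5% CO2. Compounds were dissolved in DMSO (10 mM stocks) and tested once at 100 μM final with 1% DMSO, in triplicate, for 48 h. ATP luminescence was normalized to the DMSO control (100%). Viability below 80% was classed as cytotoxic. Ionomycin 100 μM served as positive control.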

The subject of data set [1] is Mycobacterium tuberculosis. Nature of the data set: Antibacterial activity against Mycobacterium tuberculosis. In kind it is functional.
For data set [2], the system named is Mycobacterium tuberculosis. Nature of the data set: Antibacterial activity against Mycobacterium tuberculosis H37Ra assessed as inhibition of bacterial growth incubated for 7 days by BacTiter-Glo reagent based assay. In kind it is functional. Summed up:
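M. tuberculosis H37Ra pre-grown 14 days in 7H9 with palmitic acid, casitone, BSA, catalase and 0.2% glycerol (37°C, 180 rpm, 85% rH). Diluted to McFarland 1, then to 1 × 10⁶ cells/mL. Compounds were in DMSO. Plates were held 7 days microaerophilic at 37°C/5% CO₂, with ATP luminescence read-out. MIC was the lowest concentration giving ≥85% inhibition versus blank-normalised untreated growth.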

Values after ≈ are worked out from the molar mass of the structure shown.

`c1ccc(-c2ccc(-c3nc(-c4ccccc4)n4c3ccc3ccccc34)nc2)cc1`: in the data set on Calu-3, the Activity entry is listed as “Non-Toxic”. Take `C[C@H]1COc2c(N3CCN(C)CC3)c(F)cc3c(=O)c(C(=O)O)cn1c23` [LEVOFLOXACIN ANHYDROUS]: in data set [1], the MIC came out at 0.8 µM (≈ 0.289 µg/mL).

`COc1ccccc1-c1nc(-c2ccccc2)n2c1ccc1ccccc12`: the Activity entry with Calu-3 is on record as “Non-Toxic”. With `c1ccc(-c2nc(-c3ccccn3)n3c2ccc2ccccc23)nc1`, the MIC in data set [2] (168 h, time 7 day) came to 6 µM (≈ 1.93 µg/mL). The Activity result in the data set on Calu-3 is “Non-Toxic”. As to `c1ccc(-c2nc(-c3cc4ccccc4cn3)c3ccc4ccccc4n23)cc1`, the MIC in data set [2] (168 h, time 7 day) was found to be 0.5 µM (≈ 0.186 µg/mL). Further, the Activity entry with Calu-3 was “Non-Toxic”.

The molecule `NCC[C@H](O)C(=O)N[C@@H]1C[C@H](N)[C@@H](O[C@H]2O[C@H](CN)[C@@H](O)[C@H](O)[C@H]2O)[C@H](O)[C@H]1O[C@H]1O[C@H](CO)[C@@H](O)[C@H](N)[C@H]1O` [AMIKACIN] had a minimum inhibitory concentration (MIC) in data set [1] of 0.4 µM (≈ 0.234 µg/mL). As for `c1ccc(-c2nc(-c3ccccn3)c3ccc4ccccc4n23)cc1`, the Activity result in the data set on Calu-3 is “Toxic”.

As for `c1ccc(-c2nc(-c3ncccn3)c3ccc4ccccc4n23)cc1`, the Activity result with Calu-3 is on record as “Toxic”.

For `c1ccc(-c2nc(-c3ccccn3)n3c2ccc2ccccc23)cc1`, in data set [2] (168 h, time 7 day), the MIC came out at 25 µM (≈ 8.03 µg/mL). In addition, the Activity result with Calu-3 is recorded as “Toxic”. Regarding `c1ccc(-c2nc(-c3cccs3)c3ccc4ccccc4n23)cc1`, in the data set on Calu-3, the Activity result is listed as “Non-Toxic”. For the molecule `NNC(=O)c1ccncc1` [ISONIAZID], it took 0.3 µM (≈ 0.0411 µg/mL) to inhibit growth in data set [1] (MIC). The same measure, in the same setting: under `COc1nc2ccc(Br)cc2cc1[C@@H](c1ccccc1)[C@@](O)(CCN(C)C)c1cccc2ccccc12` [BEDAQUILINE] stands 0.03 µM (≈ 0.0167 µg/mL). On to `c1ccc(-c2nc(-c3cccc4ccccc34)n3c2ccc2ccccc23)nc1`, for which the MIC in data set [2] (168 h, time 7 day) came out at 1 µM (≈ 0.371 µg/mL). In addition, the Activity result in the data set on Calu-3 was “Toxic”. For the molecule `c1ccc(N(c2ccccc2)c2nc(-c3ccccn3)c3ccc4ccccc4n23)cc1`, the Activity entry in the data set on Calu-3 is reported as “Non-Toxic”. Molecule `CCc1cc(C(N)=S)ccn1` [ETHIONAMIDE] gave a minimum inhibitory concentration (MIC) in data set [1] of 10 µM (≈ 1.66 µg/mL).

As for `CN(C)c1ccccc1-c1nc(-c2ccccc2)n2c1ccc1ccccc12`, the Activity entry in the data set with Calu-3 is reported as “Toxic”. Still for that read-out and setting: under `c1ccc(-c2nc(-c3ccccc3)n3c2ccc2ccccc23)cc1` stands “Non-Toxic”. Take `CC[C@@H](CO)NCCN[C@@H](CC)CO` [ETHAMBUTOL]: the lowest concentration to inhibit growth in data set [1] (MIC) was 0.3 µM (≈ 0.0613 µg/mL). With GENTAMICIN, in data set [2] (time 7.0 day), the MIC is 4 µM.
